Converted amounts (≈) assume the structure as drawn. The source made the active and inactive calls. No cut-off for these calls is given here.
Tests used:
[1] = Aqueous solubility of compound at pH 5; assay type: physicochemical
[2] = biological target: T1, Calcitonin gene-related peptide type 1 receptor (Homo sapiens, UniProt O60894+Q16602); assay: Displacement of [I125]CGRP from human CGRP receptor in SK-N-MC cells; assay type: cell-based
[3] = biological target: T2, Cytochrome P450 3A4 (Homo sapiens, UniProt P08684); assay: Inhibition of recombinant CYP3A4 expressed in insect microsomes after 45 mins in presence of BZR substrate; assay type: ADME, Microsome
T2 sequence (P08684 whole entry): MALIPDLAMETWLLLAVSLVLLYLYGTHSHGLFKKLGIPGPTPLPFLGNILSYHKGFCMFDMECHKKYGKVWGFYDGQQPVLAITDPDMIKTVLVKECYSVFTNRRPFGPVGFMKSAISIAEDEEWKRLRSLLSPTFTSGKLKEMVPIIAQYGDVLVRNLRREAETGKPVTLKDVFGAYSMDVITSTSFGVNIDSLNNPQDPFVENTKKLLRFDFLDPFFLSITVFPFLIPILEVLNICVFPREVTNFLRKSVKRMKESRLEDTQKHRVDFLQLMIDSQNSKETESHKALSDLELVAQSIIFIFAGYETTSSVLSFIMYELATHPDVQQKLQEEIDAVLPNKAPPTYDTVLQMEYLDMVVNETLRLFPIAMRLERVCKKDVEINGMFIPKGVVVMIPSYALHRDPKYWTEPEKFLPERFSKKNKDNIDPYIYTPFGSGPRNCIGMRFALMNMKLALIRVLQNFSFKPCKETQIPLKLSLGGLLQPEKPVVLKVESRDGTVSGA

[4] = biological target: T2, Cytochrome P450 3A4; assay: Inhibition of recombinant CYP3A4 expressed in insect microsomes after 20 mins in presence of BFC substrate; assay type: ADME, Microsome
[5] = Aqueous solubility of compound; assay type: physicochemical; details: buffer
How it was run: (§1)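 Aqueous solubility measured over pH 1.0-6.8.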

[6] = Ex vivo inhibition of human alpha CGRP-induced artery dilation in human intracranial artery preincubated for 30 mins; assay type: functional
How it was run: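 Wire-mounted human intracranial artery rings were preincubated 30 min with a single antagonist concentration (0.1-30 nM). They were then contracted with 10 mM K+ and given increasing hαCGRP to full relaxation. The CGRP curve shift was analysed by Schild analysis.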

[7] = Ex vivo effect on basal artery tension in human coronary artery assessed as contractility; assay type: functional, tissue-based
How it was run: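 Contractility was measured in wire-mounted ex vivo human artery rings at up to 10 µM compound. Serotonin (10 µM) was added at the end of each session to give maximal contraction.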

[8] = tested on: Callithrix jacchus; assay: Inhibition of human alpha CGRP-induced increase in facial blood flow in marmoset at 0.03 mg/kg, sc after 15, 60 and 105 mins by laser Doppler flowmetry; assay type: functional, organism-based; design: dose 0.03 mg/kg
How it was run: (§2)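 Anesthetised marmosets received hRCGRP 10 µg/kg IV at 45 min intervals (-30, 15, 60 and 105 min); antagonist given SC at 0 min (dose range 0.003-0.03 mg/kg), vehicle-treated group run in parallel. Facial blood flow increase after each CGRP challenge read by laser Doppler flowmetry; plasma drug levels sampled at the 15 min test time.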

[9] = tested on: Callithrix jacchus; assay: Inhibition of human alpha CGRP-induced increase in facial blood flow in marmoset at 0.01 mg/kg, sc after 60 and 105 mins by laser Doppler flowmetry; assay type: functional, organism-based; design: dose 0.01 mg/kg; how it was run: as §2
[10] = tested on: Callithrix jacchus; assay: Inhibition of human alpha CGRP-induced increase in facial blood flow in marmoset at 0.01 mg/kg, sc after 15 mins by laser Doppler flowmetry; assay type: functional, organism-based; design: dose 0.01 mg/kg
How it was run: (§3)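 Anesthetized marmosets received iv hαCGRP (10 µg/kg) at -30, 15, 60 and 105 min. Antagonist was given sc at 0 min. Facial blood flow changes were measured by laser Doppler flowmetry and compared with vehicle-treated animals.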

[11] = tested on: Callithrix jacchus; assay: Inhibition of human alpha CGRP-induced increase in facial blood flow in marmoset at 0.003 mg/kg, sc by laser Doppler flowmetry; assay type: functional, organism-based; design: dose 0.003 mg/kg; how it was run: as §3
[12] = Oral bioavailability in Sprague-Dawley rat; assay type: ADME, organism-based; details: in vivo
[13] = Oral bioavailability in cynomolgus monkey; assay type: ADME, organism-based, Macaca fascicularis; details: in vivo
[14] = Intrinsic permeability across human Caco-2 cells; assay type: ADME, cell-based; details: read-out: IP
[15] = Aqueous solubility of compound at pH 1 to 6.8; assay type: physicochemical; how it was run: as §1
[16] = tested on: Oryctolagus cuniculus; assay: Cmax in New Zealand white rabbit at 0.5 mg/kg, iv; assay type: ADME, organism-based; design: dose 0.5 mg/kg, route intravenous; details: in vivo
How it was run: (§4)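 Rabbits given an iv dose of 0.5 mg/kg as the reference leg for intranasal dosing. Clearance, Vss and terminal half-life were derived from the plasma concentration-time profile.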

[17] = Tmax in New Zealand white rabbit at 0.5 mg/kg, iv; assay type: ADME, organism-based, Oryctolagus cuniculus; design: dose 0.5 mg/kg, route intravenous; details: in vivo; how it was run: as §4
[18] = tested on: Oryctolagus cuniculus; assay: Total AUC in New Zealand white rabbit at 0.5 mg/kg, iv; assay type: ADME, organism-based; design: dose 0.5 mg/kg, route intravenous, time AUCmax; details: in vivo; how it was run: as §4
[19] = Clearance in New Zealand white rabbit at 0.5 mg/kg, iv; assay type: ADME, organism-based, Oryctolagus cuniculus; design: dose 0.5 mg/kg, route intravenous; details: in vivo; how it was run: as §4
[20] = Volume of distribution at steady state in New Zealand white rabbit at 0.5 mg/kg, iv; assay type: ADME, organism-based, Oryctolagus cuniculus; design: dose 0.5 mg/kg, route intravenous; details: in vivo, read-out: Vdss; how it was run: as §4
[21] = Half life in New Zealand white rabbit at 0.5 mg/kg, iv; assay type: ADME, organism-based, Oryctolagus cuniculus; design: dose 0.5 mg/kg, route intravenous; details: in vivo; how it was run: as §4
[22] = Tmax in New Zealand white rabbit at 0.1 mg/kg, intranasally; assay type: ADME, organism-based, Oryctolagus cuniculus; design: dose 0.1 mg/kg; details: in vivo, inhaled or intranasal
How it was run: (§5)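 Rabbits dosed intranasally by spraying a solution into the nasal cavity. Plasma concentrations followed for up to 24 h. Bioavailability was calculated against an iv leg given at 0.5 mg/kg.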

[23] = tested on: Oryctolagus cuniculus; assay: Total AUC in New Zealand white rabbit at 0.1 mg/kg, intranasally; assay type: ADME, organism-based; design: route nasal, time AUCmax, dose 0.1 mg/kg; details: in vivo, inhaled_or_intranasal; how it was run: as §5
[24] = tested on: Oryctolagus cuniculus; assay: Bioavailability in New Zealand white rabbit at 0.1 mg/kg, intranasally; assay type: ADME, organism-based; details: in vivo, inhaled_or_intranasal, 1.0 mg/kg, in the assay text read “1.0 mg/kg” for “0.1 mg/kg”; how it was run: as §5
[25] = Cmax in New Zealand white rabbit at 0.3 mg/kg, intranasally; assay type: ADME, organism-based, Oryctolagus cuniculus; design: route nasal, dose 0.3 mg/kg; details: in vivo, inhaled or intranasal; how it was run: as §5
[26] = Tmax in New Zealand white rabbit at 0.3 mg/kg, intranasally; assay type: ADME, organism-based, Oryctolagus cuniculus; design: dose 0.3 mg/kg; details: in vivo, inhaled or intranasal; how it was run: as §5
[27] = Total AUC in New Zealand white rabbit at 0.3 mg/kg, intranasally; assay type: ADME, organism-based, Oryctolagus cuniculus; design: time AUCmax, route nasal, dose 0.3 mg/kg; details: in vivo, inhaled or intranasal; how it was run: as §5
[28] = Bioavailability in New Zealand white rabbit at 0.3 mg/kg, intranasally; assay type: ADME, organism-based, Oryctolagus cuniculus; details: in vivo, inhaled or intranasal; how it was run: as §5
[29] = Drug level in New Zealand white rabbit after 24 hrs; assay type: ADME, organism-based, Oryctolagus cuniculus; details: in vivo, read-out: Drug uptake
How it was run: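 Plasma level of drug in rabbits measured 24 h after intranasal dosing of a sprayed solution.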

[30] = Bioavailability in intratracheally dosed Sprague-Dawley rat; assay type: ADME, organism-based; details: in vivo, inhaled or intranasal
[31] = Bioavailability in sc dosed Sprague-Dawley rat in presence of PG:D5W vehicle; assay type: ADME, organism-based; details: in vivo
How it was run: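 Rats dosed subcutaneously in PG:D5W vehicle to determine bioavailability.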

[32] = Bioavailability in sc dosed Sprague-Dawley rat in presence of PBS vehicle; assay type: ADME, organism-based; details: in vivo
[33] = Bioavailability in sc dosed cynomolgus monkey; assay type: ADME, organism-based, Macaca fascicularis; details: in vivo
How it was run: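 Cynomolgus monkeys dosed subcutaneously in PG:D5W vehicle to determine bioavailability.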

[34] = Fraction unbound in human serum at 10 uM; assay type: ADME, cell-free
How it was run: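 Serum protein binding measured in vitro with compound at 10 µM.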

[35] = biological target: T1, Calcitonin gene-related peptide type 1 receptor; assay: Antagonist activity at human CGRP receptor in SK-N-MC cells assessed as inhibition of CGRP-stimulated cAMP production
[36] = Displacement of [I125]CGRP from marmoset CGRP receptor; design: species or system Callithrix jacchus
[37] = biological target: Calcitonin gene-related peptide type 1 receptor (Rattus norvegicus, UniProt Q63118+Q9JJ74); assay: Displacement of [I125]CGRP from rat CGRP receptor
Chain of Calcitonin gene-related peptide type 1 receptor (Rattus norvegicus, UniProt Q63118+Q9JJ74) (Q63118 whole entry, one chain of several): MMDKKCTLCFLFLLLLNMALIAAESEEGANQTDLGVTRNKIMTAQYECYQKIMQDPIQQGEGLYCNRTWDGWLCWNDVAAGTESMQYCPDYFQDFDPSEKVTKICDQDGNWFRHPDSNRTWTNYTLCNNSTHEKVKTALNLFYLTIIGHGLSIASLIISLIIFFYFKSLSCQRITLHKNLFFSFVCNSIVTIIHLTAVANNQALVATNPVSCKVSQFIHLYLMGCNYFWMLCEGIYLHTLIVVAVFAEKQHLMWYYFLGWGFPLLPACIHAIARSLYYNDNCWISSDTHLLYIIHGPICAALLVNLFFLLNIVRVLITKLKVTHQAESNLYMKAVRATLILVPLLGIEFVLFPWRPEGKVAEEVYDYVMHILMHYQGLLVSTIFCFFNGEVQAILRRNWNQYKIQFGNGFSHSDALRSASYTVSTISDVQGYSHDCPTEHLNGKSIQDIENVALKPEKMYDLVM

[38] = biological target: Cytochrome P450 2C19 (Homo sapiens, UniProt P33261); assay: Inhibition of human recombinant CYP2C19 expressed in insect microsomes
Chain of Cytochrome P450 2C19 (P33261 whole entry): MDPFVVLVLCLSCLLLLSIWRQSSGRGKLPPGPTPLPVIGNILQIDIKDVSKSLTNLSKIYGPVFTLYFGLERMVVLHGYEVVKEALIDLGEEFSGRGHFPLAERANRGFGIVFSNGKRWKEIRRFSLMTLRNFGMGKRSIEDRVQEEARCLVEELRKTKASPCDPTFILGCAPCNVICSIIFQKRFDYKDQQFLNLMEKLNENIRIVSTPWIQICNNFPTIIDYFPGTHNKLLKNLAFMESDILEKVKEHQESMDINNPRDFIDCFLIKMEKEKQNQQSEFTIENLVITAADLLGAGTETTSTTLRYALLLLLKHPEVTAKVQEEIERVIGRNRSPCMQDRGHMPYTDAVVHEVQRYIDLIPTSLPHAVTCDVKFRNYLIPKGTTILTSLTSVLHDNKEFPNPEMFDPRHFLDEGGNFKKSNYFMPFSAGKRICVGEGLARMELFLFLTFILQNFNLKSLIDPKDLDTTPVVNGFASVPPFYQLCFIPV

[39] = biological target: Cytochrome P450 2C9 (Homo sapiens, UniProt P11712); assay: Inhibition of human recombinant CYP2C9 expressed in insect microsomes
Chain of Cytochrome P450 2C9 (P11712 whole entry): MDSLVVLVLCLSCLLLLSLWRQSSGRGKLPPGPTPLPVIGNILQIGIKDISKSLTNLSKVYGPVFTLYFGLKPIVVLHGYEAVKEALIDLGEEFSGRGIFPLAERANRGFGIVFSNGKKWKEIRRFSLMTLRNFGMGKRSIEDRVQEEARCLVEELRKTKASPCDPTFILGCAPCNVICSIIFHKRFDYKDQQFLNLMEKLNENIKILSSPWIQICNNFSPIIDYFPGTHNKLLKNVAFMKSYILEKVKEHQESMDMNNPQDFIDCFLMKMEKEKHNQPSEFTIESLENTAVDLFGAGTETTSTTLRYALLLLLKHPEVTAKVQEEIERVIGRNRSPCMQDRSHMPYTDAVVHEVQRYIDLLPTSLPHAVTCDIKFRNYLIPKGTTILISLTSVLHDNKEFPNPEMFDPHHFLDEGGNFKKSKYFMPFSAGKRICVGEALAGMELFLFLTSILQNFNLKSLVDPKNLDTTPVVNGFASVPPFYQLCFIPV

[40] = Displacement of [I125]AM from adrenomedullin 1 receptor expressed in CHO cells; assay type: cell-based
[41] = Displacement of [I125]AM from adrenomedullin 2 receptor expressed in CHO cells; assay type: cell-based
[42] = biological target: T3, Calcitonin receptor (Homo sapiens, UniProt P30988); assay: Displacement of [125I]calcitonin from calcitonin receptor in human T47D cells; assay type: cell-based
T3 sequence (P30988 whole entry): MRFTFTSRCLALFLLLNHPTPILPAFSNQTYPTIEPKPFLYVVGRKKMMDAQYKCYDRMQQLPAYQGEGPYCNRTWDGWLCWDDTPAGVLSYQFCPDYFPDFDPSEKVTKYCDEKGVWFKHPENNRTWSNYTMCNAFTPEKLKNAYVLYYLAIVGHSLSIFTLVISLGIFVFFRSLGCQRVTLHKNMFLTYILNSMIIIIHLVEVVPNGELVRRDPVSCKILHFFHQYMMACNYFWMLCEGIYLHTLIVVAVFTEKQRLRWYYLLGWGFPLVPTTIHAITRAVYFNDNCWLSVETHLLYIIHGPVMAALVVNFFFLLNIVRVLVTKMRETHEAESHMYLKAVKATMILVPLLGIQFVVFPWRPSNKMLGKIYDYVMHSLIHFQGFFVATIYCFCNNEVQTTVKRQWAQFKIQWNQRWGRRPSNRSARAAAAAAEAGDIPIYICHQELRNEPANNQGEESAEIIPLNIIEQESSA

[43] = Displacement of [I125]AMY from amylin 1 receptor expressed in CHO cells; assay type: cell-based
[44] = Displacement of [I125]AMY from amylin 3 receptor expressed in CHO cells; assay type: cell-based
[45] = Ex vivo reversal of human alpha CGRP-induced artery dilation in human intracranial artery; assay type: functional
How it was run: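 Human intracranial artery rings were wire-mounted on a force transducer and contracted with 10 mM KCl. They were then fully dilated with 1 nM hαCGRP. Antagonist was added cumulatively in half-log increments to reverse the dilation.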

[46] = Cmax in New Zealand white rabbit at 1.0 mg/kg, intranasally; details: in vivo, inhaled or intranasal

T1 sequence (Q16602 whole entry, one chain of several): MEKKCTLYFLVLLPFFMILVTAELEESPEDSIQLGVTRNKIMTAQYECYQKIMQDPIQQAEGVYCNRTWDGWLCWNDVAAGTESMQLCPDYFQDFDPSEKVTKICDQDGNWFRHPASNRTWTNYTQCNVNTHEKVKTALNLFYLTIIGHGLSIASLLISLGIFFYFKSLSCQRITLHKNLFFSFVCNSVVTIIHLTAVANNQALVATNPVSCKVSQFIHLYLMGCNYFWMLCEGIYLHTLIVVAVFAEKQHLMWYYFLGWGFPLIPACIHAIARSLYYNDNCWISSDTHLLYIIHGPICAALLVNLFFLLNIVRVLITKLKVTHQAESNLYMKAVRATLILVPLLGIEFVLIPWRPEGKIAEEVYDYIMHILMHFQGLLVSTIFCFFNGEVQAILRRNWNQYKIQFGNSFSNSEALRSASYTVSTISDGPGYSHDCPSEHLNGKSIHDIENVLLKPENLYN

Cc1cc(C[C@@H](NC(=O)N2CCC(N3Cc4ccccc4NC3=O)CC2)C(=O)N2CCC(N3CCCCC3)CC2)cc2cn[nH]c12
solubility [1]: 15 mg/mL (≈ 23.9 mM)
Ki [2]: 0.01 nM

O=C(N[C@H](Cc1ccc2[nH]ncc2c1)C(=O)N1CCC(N2CCCCC2)CC1)N1CCC(N2Cc3ccccc3NC2=O)CC1
IC50 [3]: 4000 nM
IC50 [4]: > 40000 nM
Activity [5]: Not Active

Cc1cc(C[C@@H](NC(=O)N2CCC(N3Cc4cccc(F)c4NC3=O)CC2)C(=O)N2CCC(N3CCCCC3)CC2)cc2cn[nH]c12
Kb [6]: 0.028 nM
EC50 [7]: 311 nM
Activity [8]: Active
Activity [9]: Active
Activity [10]: inactive
Activity [11]: inactive
bioavailability [12]: ≤ 0.3%
bioavailability [13]: ≤ 0.3%
Papp [14]: < 1.5 ×10⁻⁶ cm/s
solubility [15]: > 500 mg/mL
Cmax [16]: 8.2 µM
Tmax [17]: 1.98 min
AUC [18]: 1100 nM·h
clearance [19]: 13 mL/min/kg
Vd [20]: 2.7 L/kg
half-life [21]: 660 min
Tmax [22]: 10.2 min
AUC [23]: 1300 nM·h
F [24]: 59%
Cmax [25]: 360 nM
Tmax [26]: 10.2 min
AUC [27]: 0.36 µM·h
bioavailability [28]: 55.2%
concentration at 24 h [29]: > 10 nM
bioavailability [30]: 73%
bioavailability [31]: 81%
bioavailability [32]: 43%
bioavailability [33]: 76%
fraction unbound at 10 µM [34]: 0.35
EC50 [35]: 0.0345 nM
Ki [2]: 0.0128 nM
Ki [36]: 0.078 nM
Ki [37]: > 1000 nM
IC50 [38]: > 40 µM
IC50 [39]: > 40 µM
Ki [40]: > 5 µM
Ki [41]: > 5 µM
Ki [42]: > 5 µM
Ki [43]: > 500 nM
Ki [44]: > 5 µM
EC50 [45]: 0.06 nM
Cmax [46]: 1200 nM

O=C(N[C@H](Cc1csc2ccccc12)C(=O)N1CCC(N2CCCCC2)CC1)N1CCC(N2Cc3ccccc3NC2=O)CC1
Ki [2]: 0.55 nM
IC50 [3]: 84 nM
IC50 [4]: 870 nM
Activity [5]: Not Active
